Measured values as given in publication PMC4706799 (Cancer prevention research (Philadelphia, Pa.), 2015).
Several values for one entry are separate records, joined by “and”; a condition that tells them apart may be missing. Identical values can stand only once.

Legend:
Mcl-1 = assay: Western blot, Mcl-1 expression; assay type: cell-based; conditions: Tu212 and Tu686, 24 h
Outline: (§1)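 Tu212 and Tu686 cells were treated with test compound at indicated doses for 24 h. Whole-cell lysates were immunoblotted for Bcl-2 family proteins (Bcl-2, Bcl-xL, Mcl-1, Bid, Bim, PUMA, NOXA), using 20 µg protein per lane on 8–12% SDS-PAGE and PVDF transfer. β-Actin or GAPDH served as loading control; detection was by enhanced chemiluminescence.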

MSK-Leuk1 = assay: SRB growth inhibition assay, MSK-Leuk1; assay type: cell-based; conditions: 72 h
Outline: (§2)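 SCCHN lines were kept in DMEM/F12 (1:1) with 10% heat-inactivated FBS at 37 °C and 5% CO2; MSK-Leuk1 was kept in keratinocyte basal medium. Cells were seeded in 96-well plates, incubated overnight, then exposed for 72 h to a range of test-compound concentrations (DMSO stock diluted in RPMI, final DMSO <0.1%). Growth inhibition was read by sulforhodamine B staining, and IC50 was calculated by software.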

JHU022 = assay: SRB growth inhibition assay, JHU022; assay type: cell-based
Outline: as §2

[1] = Body weight and organ toxicity in xenograft study; assay type: in vivo; conditions: 50 mg/kg i.p., 17 days
MSK cell line = assay: Annexin V-PE staining for apoptosis, MSK; assay type: cell-based; conditions: 24 h treatment
Outline: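 MSK-Leuk1 premalignant cells, grown in keratinocyte basal medium, were seeded in 6-cm plates to 40–50% confluency. They were treated for 24 h with test compound at doses chosen per cell line (DMSO stock diluted in RPMI, final DMSO <0.1%). Cells were trypsinized, washed in cold PBS, stained with annexin V-PE plus 7-AAD for 15 min at room temperature, and read by flow cytometry. Three independent experiments; mean ± SD; paired two-tailed t-test versus untreated control.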

Bim = assay: Western blot, Bim expression; assay type: cell-based; conditions: Tu212 and Tu686, 24 h
Outline: as §1

PCI-13 = assay: SRB growth inhibition assay, PCI-13; assay type: cell-based
Outline: as §2

AKT mRNA = assay: Real-time qPCR, AKT mRNA; assay type: cell-based; conditions: Tu212 and Tu686
Bcl-xL = assay: Western blot, Bcl-xL expression; assay type: cell-based; conditions: Tu212 and Tu686, 24 h
Outline: as §1

[2] = Pharmacokinetic study, plasma LC/MS/MS; assay type: in vivo, A/J mice
886LN = assay: SRB growth inhibition assay, 886LN; assay type: cell-based; conditions: 72 h
Outline: as §2

Tu686 = assay: SRB growth inhibition assay, Tu686; assay type: cell-based
Outline: as §2

UM-22B = assay: SRB growth inhibition assay, UM-22B; assay type: cell-based; conditions: 72 h
Outline: as §2

EGFR mRNA = assay: Real-time qPCR, EGFR mRNA; assay type: cell-based; conditions: Tu212 and Tu686
Bcl-2 = assay: Western blot, Bcl-2 expression; assay type: cell-based; conditions: Tu212 and Tu686, 24 h
Outline: as §1

PARP = assay: Western blot for PARP cleavage; assay type: cell-based; conditions: Tu212, Tu686, MSK-LEUK1, 24 h
Outline: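 Tu212, Tu686 and MSK-Leuk1 cells were treated with test compound at indicated doses for 24 h. Whole-cell lysates (20 µg protein) were run on 8–12% SDS-PAGE and transferred to PVDF. Blots were probed with a PARP antibody recognising both full-length and cleaved forms, with β-actin or GAPDH as loading control, and detected by enhanced chemiluminescence.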

Bid = assay: Western blot, Bid expression; assay type: cell-based; conditions: Tu212 and Tu686, 24 h
Outline: as §1

SQCCY1 = assay: SRB growth inhibition assay, SQCCY1; assay type: cell-based
Outline: as §2

AKT = assay: Western blot, pAKT and AKT; assay type: cell-based; conditions: Tu212, Tu686, MSK-LEUK1
Tu686 SCCHN xenografts = assay: Nude mouse xenograft model; assay type: in vivo, nude mice; conditions: for effect on tumor volume: 50 mg/kg i.p., once/day, five days/week, 17 days
cytochrome c = assay: Cytochrome c release in the cytoplasm; assay type: cell-based; conditions: Tu212 cells
Outline: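 Tu212 cells were treated with test compound. Cytosolic and mitochondrial fractions were separated and immunoblotted for cytochrome c, with ERK as cytoplasmic control and Cox4 as mitochondrial control. Equal protein (20 µg) was run on 8–12% SDS-PAGE, transferred to PVDF and detected by enhanced chemiluminescence. Blots shown represent three independent experiments.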

Tu177 = assay: SRB growth inhibition assay, Tu177; assay type: cell-based
Outline: as §2

EGFR = assay: Western blot, pEGFR and EGFR; assay type: cell-based; conditions: Tu212, Tu686, MSK-LEUK1
Tu212 = assay: SRB growth inhibition assay, Tu212; assay type: cell-based
Outline: as §2

SCCHN cell lines = assay: Annexin V-PE staining for apoptosis; assay type: cell-based; conditions: for concentration sufficient to induce ~80% apoptosis: by 48 h, annexin V-PE
[3] = system: mTOR pathway (S6 and 4EBP1); assay: Western blot, mTOR pathway readouts; assay type: cell-based; conditions: Tu212, Tu686, MSK-LEUK1
Outline: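 Tu212, Tu686 and MSK-Leuk1 cells were treated with different doses of test compound. Whole-cell lysates (20 µg protein, 8–12% SDS-PAGE, PVDF) were immunoblotted for p-mTOR, p-S6, S6, p-4EBP1 and 4EBP1, with β-actin or GAPDH loading control and chemiluminescent detection. Blots shown represent three independent experiments.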

FOXO1 and 3 = assay: Western blot, FOXO phosphorylation; assay type: cell-based; conditions: Tu686 cells, multiple sites
Outline: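 Tu686 cells were exposed to test compound, and whole-cell lysates were probed by Western blot for phospho-FOXO1a and phospho-FOXO3a. Equal protein (20 µg) was separated on 8–12% SDS-PAGE and blotted to PVDF, with β-actin or GAPDH as loading control and enhanced chemiluminescence detection. Blots shown represent three independent experiments.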

Bcl-2 mRNA = assay: Real-time qPCR, Bcl-2 mRNA; assay type: cell-based; conditions: Tu212 and Tu686
Outline: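 Tu212 and Tu686 cells were treated with test compound at 1 µM and 2 µM (T1) or 2 µM and 3 µM (T2), respectively. Total RNA was column-extracted, and 2 µg was reverse transcribed to cDNA. Bcl-2 mRNA was quantified by SYBR Green real-time qPCR and compared with the corresponding untreated control.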

[4] = cited from earlier work
[5] = cited from earlier work; remark: listed apart in the source
[6] = system: premalignant (MSK-LEUK1) and malignant SCCHN cell lines; assay: SRB growth inhibition assay, cell line panel; assay type: cell-based; conditions: 72 h, read-out: IC50 values, range over the cell lines
Outline: as §2

[7] = cited from earlier work; remark: listed apart in the source
[8] = female, A/J, mouse, plasma, po, 200 mg/kg

COc1cc(/C=C/C(=O)/C=C/c2cc(OC)c(O)c(OC)c2)cc(OC)c1O [FLLL12]
expression of Mcl-1 (Mcl-1): remained mostly unchanged
IC50 (MSK-Leuk1; MSK-Leuk1 (premalignant), SRB assay): 0.35 µM
IC50 (JHU022; JHU022, 72 h, SRB assay): 0.77 µM
toxicity (H&E of major organs, body weight) [1]: without inducing any notable toxicity
apoptosis (MSK cell line): more than 80%
expression of Bim (Bim): increased
IC50 (PCI-13; PCI-13, 72 h, SRB assay): 0.35 µM
mRNA expression of AKT (AKT mRNA): strongly inhibited the mRNA expression
expression of Bcl-xL (Bcl-xL): remained mostly unchanged
AUC (0-∞) ([2]; 200 mg/kg oral): 418.5 ng·h/mL
AUC, fold greater than curcumin ([2]; 200 mg/kg oral): 3–4 fold
Cmax, fold greater than curcumin ([2]; 200 mg/kg oral): 4.3 fold and ~ 4.0 fold and 3–4 fold
terminal elimination half-life (t½) ([2]; 200 mg/kg oral): 4.8 h
Tmax ([2]; 200 mg/kg oral, DMSO/0.5% CMC, plasma): 0.5 h
Cmax ([2]; 200 mg/kg oral, plasma): 241.5 ng/mL
IC50 (886LN; 886LN, SRB assay): 0.72 µM
IC50 (Tu686; Tu686, 72 h, SRB assay): 0.68 µM
IC50 (UM-22B; UM-22B, SRB assay): 0.57 µM
mRNA expression of EGFR (EGFR mRNA): strongly inhibited the mRNA expression
expression of Bcl-2 protein (Bcl-2): inhibited
cleavage of PARP (PARP): markedly induced the cleavage of PARP
expression of Bid (full length) (Bid): inhibited
IC50 (SQCCY1; SQCCY1, 72 h, SRB assay): 1.55 µM
phosphorylation of AKT (AKT): inhibited the phosphorylation
total AKT protein (AKT): inhibited
effect on tumor volume (Tu686 SCCHN xenografts): significantly reduced tumor volume
release of cytochrome c in the cytoplasm (cytochrome c): caused release of cytochrome c
IC50 (Tu177; Tu177, 72 h, SRB assay): 0.45 µM
phosphorylation of EGFR (EGFR): inhibited the phosphorylation
total EGFR protein (EGFR): inhibited
IC50 (Tu212; Tu212, 72 h, SRB assay): 0.46 µM
fold more potent than curcumin in inducing apoptosis (SCCHN cell lines; SCCHN cell lines): 5–10 fold
concentration sufficient to induce ~80% apoptosis (SCCHN cell lines): 1 to 3 µM
phosphorylation of S6 and 4EBP1 [3]: strongly inhibited phosphorylation
phosphorylation of FOXO1 and 3 (FOXO1 and 3): strongly inhibited the phosphorylation
expression of Bcl-2 mRNA (Bcl-2 mRNA): increased rather than decreased

O=C1/C(=C/c2ccccc2F)CNC/C1=C\c1ccccc1F [EF24]
fold better anti-cancer efficacy than natural curcumin in vitro [4]: ~ 10 fold

COc1cc(/C=C/C(=O)C(=Cc2ccc(F)c(F)c2)C(=O)/C=C/c2ccc(O)c(OC)c2)ccc1O [CDF]
accumulation in pancreatic tissue, fold higher than curcumin [5]: 10.6 fold
systemic drug level, fold greater than curcumin [5]: 2.7 fold

COc1cc(/C=C/C(=O)CC(=O)/C=C/c2ccc(O)c(OC)c2)ccc1O [curcumin, reference compound]
IC50 (MSK-Leuk1): 6.81 µM
IC50 (JHU022; 72 h): 4.53 µM
IC50 (PCI-13; 72 h): 5.73 µM
mRNA expression of AKT (AKT mRNA): strongly inhibited the mRNA expression
AUC(0-inf) [2, 8]: 131 ng·h/mL
Cmax [2, 8]: 55.6 ng/mL
Tmax [2, 8]: 0.25 h
half-life [2, 8]: 7.7 h
IC50 [6]: 4.53 to 17.4 µM
IC50 (886LN): 17.4 µM
IC50 (Tu686; Tu 686, 72 h): 6.7 µM
IC50 (UM-22B): 7.76 µM
mRNA expression of EGFR (EGFR mRNA): strongly inhibited the mRNA expression
oral bioavailability [7]: ~ 1%
IC50 (SQCCY1; 72 h): 12.6 µM
phosphorylation of AKT (AKT): inhibited the phosphorylation
total AKT protein (AKT): inhibited
effect on tumor volume (Tu686 SCCHN xenografts): had no effect
efficacy in xenograft study (Tu686 SCCHN xenografts; 150 mg/kg, earlier study, data not shown): did not find any efficacy
IC50 (Tu177; 72 h): 5.25 µM
phosphorylation of EGFR (EGFR): inhibited the phosphorylation
total EGFR protein (EGFR): inhibited
IC50 (Tu212; TU212, 72 h): 6.97 µM
concentration sufficient to induce ~80% apoptosis (SCCHN cell lines): 10 to 15 µM

O=C1/C(=C/c2ccccn2)CNC/C1=C\c1ccccn1 [compound 31]
fold better anti-cancer efficacy than natural curcumin in vitro [4]: ~ 10 fold

CN1C/C(=C\c2ccccn2)C(=O)/C(=C/c2ccccn2)C1 [UBS109]
fold better anti-cancer efficacy than natural curcumin in vitro [4]: ~ 10 fold
